From ChEMBL document CHEMBL1133651, “Thiazoloindans and thiazolobenzopyrans: a novel class of orally active central dopamine (partial) agonists” (J Med Chem, 2000)
pEC50, pIC50, pKi: −log10 of the molar value. Calls of active or inactive are those of the source. The rule behind the calls is not given here.

Key:
[1] = biological target: D(3) dopamine receptor (Rattus norvegicus) (UniProt P19020); settings: CHO-L6
[2] = Inhibitory concentration of lipid peroxidation (LPO).; type: functional
D(3) dopamine receptor [3] = biological target: D(3) dopamine receptor (Homo sapiens, UniProt P35462); test: in vitro binding affinity was determined on human Dopamine receptor D3 expressed in chinese hamster ovary(CHO) K-1 cells using [3H]spiperone as radioligand.; type: cell-based, CHO-K1
Chain of D(3) dopamine receptor (Homo sapiens, UniProt P35462) (P35462 whole entry): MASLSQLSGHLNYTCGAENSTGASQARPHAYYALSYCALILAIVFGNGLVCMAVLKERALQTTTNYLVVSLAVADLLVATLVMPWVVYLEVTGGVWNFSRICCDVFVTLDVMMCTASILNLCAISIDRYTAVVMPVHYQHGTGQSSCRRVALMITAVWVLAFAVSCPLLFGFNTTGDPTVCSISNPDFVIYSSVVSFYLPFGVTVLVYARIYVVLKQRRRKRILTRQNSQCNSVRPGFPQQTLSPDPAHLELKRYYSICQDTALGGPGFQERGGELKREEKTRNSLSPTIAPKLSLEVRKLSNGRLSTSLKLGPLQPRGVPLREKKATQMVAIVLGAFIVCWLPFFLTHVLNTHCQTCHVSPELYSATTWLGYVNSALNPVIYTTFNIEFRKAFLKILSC

[4] = biological target: D(2) dopamine receptor (Rattus norvegicus) (UniProt P61169); test: Inhibition of quinpirole (30 nM)-stimulated [3H]thymidine uptake in CHO-L6 cells transfected with the rat Dopamine receptor D2L; NA is not active; type: functional, cell-based
Chain of D(2) dopamine receptor (Rattus norvegicus) (P61169 whole entry): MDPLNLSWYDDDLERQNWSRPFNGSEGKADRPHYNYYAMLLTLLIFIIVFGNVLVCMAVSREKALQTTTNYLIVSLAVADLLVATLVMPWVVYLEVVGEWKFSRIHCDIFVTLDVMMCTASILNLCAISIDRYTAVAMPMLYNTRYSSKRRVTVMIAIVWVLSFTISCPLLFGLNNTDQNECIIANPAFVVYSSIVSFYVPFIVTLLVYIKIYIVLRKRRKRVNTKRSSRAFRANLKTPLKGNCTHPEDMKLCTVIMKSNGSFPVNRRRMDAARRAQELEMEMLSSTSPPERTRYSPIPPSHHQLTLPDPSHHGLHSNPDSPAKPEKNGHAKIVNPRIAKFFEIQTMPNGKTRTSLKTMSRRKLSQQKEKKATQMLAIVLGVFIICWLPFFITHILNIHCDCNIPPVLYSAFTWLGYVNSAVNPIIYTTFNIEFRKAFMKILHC

D(3) dopamine receptor [5] = biological target: T1, D(3) dopamine receptor (Rattus norvegicus, UniProt P19020); test: Effective concentration was determined as thymidine uptake in CHO-L6 cells transfected with the rat Dopamine receptor D3 by mitogenesis assay (intrinsic activity)
T1 sequence (P19020 whole entry): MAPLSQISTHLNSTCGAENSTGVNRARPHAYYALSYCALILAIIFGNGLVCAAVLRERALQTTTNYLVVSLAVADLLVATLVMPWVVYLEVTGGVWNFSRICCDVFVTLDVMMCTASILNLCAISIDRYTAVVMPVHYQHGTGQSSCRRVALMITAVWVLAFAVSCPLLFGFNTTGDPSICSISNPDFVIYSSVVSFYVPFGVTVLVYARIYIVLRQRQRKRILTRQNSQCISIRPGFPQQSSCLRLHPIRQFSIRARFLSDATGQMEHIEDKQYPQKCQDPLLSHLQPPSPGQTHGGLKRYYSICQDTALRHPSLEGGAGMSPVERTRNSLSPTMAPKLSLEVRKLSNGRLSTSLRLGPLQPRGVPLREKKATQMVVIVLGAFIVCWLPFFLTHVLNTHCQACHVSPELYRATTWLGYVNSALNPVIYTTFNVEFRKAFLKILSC

[6] = biological target: D(2) dopamine receptor (Rattus norvegicus) (UniProt P61169); test: compound was tested for intrinsic activity for thymidine uptake in CHO-L6 cells transfected with rat Dopamine receptor D2L; type: functional, cell-based
Procedure, shortened: (§1)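 Mitogenesis assay for agonism: [³H]thymidine uptake measured in CHO-L6 cells transfected with rat D2L receptor. Intrinsic activity expressed relative to quinpirole, taken as full agonist (IA 100%). Means of three determinations.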

D(2) dopamine receptor [7] = biological target: T2, D(2) dopamine receptor (Rattus norvegicus, UniProt P61169); test: Effective concentration was determined as thymidine uptake in CHO-L6 cells transfected with the rat Dopamine receptor D2L by mitogenesis assay (intrinsic activity); type: functional, cell-based
T2 sequence (P61169 whole entry): as the sequence (P61169 whole entry) above
Procedure, shortened: as §1

D(2) dopamine receptor [8] = biological target: T3, D(2) dopamine receptor (Homo sapiens, UniProt P14416); test: in vitro binding affinity was determined on human Dopamine receptor D2L expressed in chinese hamster ovary(CHO) K-1 cells using [3H]NPA as radioligand.; type: cell-based, CHO-K1
T3 sequence (P14416 whole entry): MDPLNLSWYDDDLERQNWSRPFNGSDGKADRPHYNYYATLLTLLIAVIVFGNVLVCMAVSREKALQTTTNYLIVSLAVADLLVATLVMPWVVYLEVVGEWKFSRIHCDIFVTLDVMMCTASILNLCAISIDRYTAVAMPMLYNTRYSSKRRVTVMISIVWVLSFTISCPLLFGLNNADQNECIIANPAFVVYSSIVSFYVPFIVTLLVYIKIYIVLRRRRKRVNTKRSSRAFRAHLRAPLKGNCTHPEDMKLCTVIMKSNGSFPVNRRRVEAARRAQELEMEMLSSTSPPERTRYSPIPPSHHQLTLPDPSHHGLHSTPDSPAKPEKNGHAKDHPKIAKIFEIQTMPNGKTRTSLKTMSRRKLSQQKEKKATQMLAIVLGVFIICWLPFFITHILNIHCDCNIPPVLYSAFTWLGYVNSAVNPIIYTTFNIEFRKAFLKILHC
Procedure, shortened: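 Displacement of agonist radioligand [³H]NPA from human D2L receptors expressed in CHO K-1 cells. Ki is the mean of three separate experiments, with results varying by no more than 25%.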

D(4) dopamine receptor = biological target: T4, D(4) dopamine receptor (Homo sapiens, UniProt P21917); test: in vitro binding affinity was determined on human Dopamine receptor D4 expressed in chinese hamster ovary(CHO) K-1 cells using [3H]spiperone as radioligand.; type: cell-based, CHO-K1
T4 sequence (P21917 whole entry): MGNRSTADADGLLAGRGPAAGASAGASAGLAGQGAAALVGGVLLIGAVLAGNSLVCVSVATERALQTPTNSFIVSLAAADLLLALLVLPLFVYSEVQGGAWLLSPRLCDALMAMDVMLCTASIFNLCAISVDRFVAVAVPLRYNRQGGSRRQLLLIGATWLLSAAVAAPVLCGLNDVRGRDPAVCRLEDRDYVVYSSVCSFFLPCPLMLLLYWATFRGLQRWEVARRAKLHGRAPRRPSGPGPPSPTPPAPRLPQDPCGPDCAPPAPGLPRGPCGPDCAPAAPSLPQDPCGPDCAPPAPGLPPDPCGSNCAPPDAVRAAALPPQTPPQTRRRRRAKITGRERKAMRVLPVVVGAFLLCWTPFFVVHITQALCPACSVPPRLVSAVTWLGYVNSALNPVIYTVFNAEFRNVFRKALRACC
Procedure, shortened: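 Displacement of [³H]spiperone from human D4.2 receptors expressed in CHO K-1 cells; Ki values are means of three separate experiments, which varied by no more than 25%.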

D(2) dopamine receptor [9] = biological target: T3, D(2) dopamine receptor; test: in vitro binding affinity was determined on human Dopamine receptor D2L expressed in chinese hamster ovary(CHO) K-1 cells using [3H]spiperone as radioligand.; type: cell-based, CHO-K1
Procedure, shortened: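 Antagonist binding: displacement of [³H]spiperone from human DA D2L, D3 or D4.2 receptors expressed in CHO K-1 cells; Ki as mean of three separate experiments, varying by no more than 25%; high- and low-affinity Ki reported separately where applicable.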

D(2) dopamine receptor [10] = biological target: T3, D(2) dopamine receptor; test: in vitro binding affinity was determined on human Dopamine receptor D2L expressed in chinese hamster ovary(CHO) K-1 cells using [3H]-0437 as radioligand.; type: cell-based, CHO-K1
Procedure, shortened: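 Human DA D2L receptor expressed in CHO K-1 cells; agonist radioligand displacement ([³H]N-0437 or [³H]NPA); Ki as mean of three separate experiments, varying by no more than 25%.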

[11] = Log d of compound was determined; type: physicochemical; settings: octanol/water
D(3) dopamine receptor [12] = biological target: T1, D(3) dopamine receptor; test: Effective concentration was determined as thymidine uptake in CHO-L6 cells transfected with the rat Dopamine receptor D3 by mitogenesis assay; type: functional, cell-based
[13] = biological target: D(2) dopamine receptor (Rattus norvegicus) (UniProt P61169); test: Inhibition of quinpirole (30 nM)-stimulated [3H]thymidine uptake in CHO-L6 cells transfected with the rat Dopamine receptor D2L; compound is active showing test concentration ranging from 0.1 nM - 1 uM; type: functional, cell-based
[14] = biological target: D(3) dopamine receptor (Rattus norvegicus) (UniProt P19020); settings: CHO-L6; remark: listed apart in the source
D(2) dopamine receptor [15] = biological target: T2, D(2) dopamine receptor; test: Effective concentration was determined as thymidine uptake in CHO-L6 cells transfected with the rat Dopamine receptor D2L by mitogenesis assay; type: functional, cell-based
Procedure, shortened: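 Agonism read as [³H]thymidine uptake (mitogenesis) in CHO-L6 cells transfected with rat DA D2L receptor; intrinsic activity expressed relative to quinpirole (full agonist, IA 100%); test concentrations 0.1 nM to 1 µM; means of three determinations ± SEM.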

[16] = biological target: D(2) dopamine receptor (Rattus norvegicus) (UniProt P61169); test: Inhibition of quinpirole (30 nM)-stimulated [3H]thymidine uptake in CHO-L6 cells transfected with the rat Dopamine receptor D2L;compound is active showing test concentration ranging from 0.1 nM - 1 uM; type: functional, cell-based

Chain of D(3) dopamine receptor (Rattus norvegicus) (P19020 whole entry): as the sequence (P19020 whole entry) above

| pIC50 [2] | pKi (D(3) dopamine receptor [3]) | pKi (D(2) dopamine receptor [9]) | pKi (D(2) dopamine receptor [10]) | Inhibitory activity [13] | pEC50 (D(2) dopamine receptor [15]) | Compound | Inhibitory activity [1] | NA [4] | pEC50 (D(3) dopamine receptor [5]) | Intrinsic activity [6] [%] | pEC50 (D(2) dopamine receptor [7]) | pKi (D(2) dopamine receptor [8]) | pIC50 (D(4) dopamine receptor) | logD [11] | pKi (D(4) dopamine receptor) | pEC50 (D(3) dopamine receptor [12]) | Inhibitory activity [14] | Inhibitory activity [16] |
| --- | --- | --- | --- | --- | --- | --- | --- | --- | --- | --- | --- | --- | --- | --- | --- | --- | --- | --- |
| 5.30 | 5.85 | 5.45 | 6.27 | – | – | CCCN(CCC)C1COc2c(ccc3sc(N)nc23)C1 (centres undefined) | – | – | – | – | – | – | – | – | – | – | – | – |
| 4.30 | 6.29 | 5.23 | 7.33 | Active | 6.83 | CCCN(CCC)C1COc2ccc3nc(N)sc3c2C1 (centres undefined) | – | – | – | 7 | – | – | – | – | – | < 6.00 | Active | – |

The next lines start with the molecule.

| Compound | pIC50 [2] | pKi (D(3) dopamine receptor [3]) | pKi (D(2) dopamine receptor [9]) | pKi (D(2) dopamine receptor [10]) | Inhibitory activity [13] | pEC50 (D(2) dopamine receptor [15]) | Inhibitory activity [1] | NA [4] | pEC50 (D(3) dopamine receptor [5]) | Intrinsic activity [6] [%] | pEC50 (D(2) dopamine receptor [7]) | pKi (D(2) dopamine receptor [8]) | pIC50 (D(4) dopamine receptor) | logD [11] | pKi (D(4) dopamine receptor) | pEC50 (D(3) dopamine receptor [12]) | Inhibitory activity [14] | Inhibitory activity [16] |
| --- | --- | --- | --- | --- | --- | --- | --- | --- | --- | --- | --- | --- | --- | --- | --- | --- | --- | --- |
| CCCN(CCC)C1Cc2ccc3nc(N)sc3c2C1 (centres undefined) | 4.52 | 7.96 | – | – | – | – | Active | inactive | < 6.00 | 71 | 7.73 | 6.30 | < 5.00 | – | – | – | – | – |
| CCCNC1Cc2cc3nc(N)sc3cc2C1 (centres undefined) | < 4.00 | < 5.00 | – | – | – | – | – | – | – | – | – | 5.87 | – | 0.19 | < 5.48 | – | – | – |
| CCCN(CCC)C1Cc2cc3nc(N)sc3cc2C1 (centres undefined) | 4.22 | 8.85 | – | – | – | – | – | – | < 6.00 | 28 | 8.24 | 7.57 | – | 1.66 | 6.57 | – | Active | Active |
| CCCN[C@H]1CCc2nc(N)sc2C1 [PRAMIPEXOLE] | – | – | – | – | – | – | – | – | – | 90 | – | – | – | – | – | 9.68 | – | – |
